Hits are enriched below; roughly 3.1% of the tested compounds scored in any of these assays.
pPAFAH inh – inhibitors of human plasma PAF acetylhydrolase (pPAFAH) | recombinant pPAFAH, FP-rhodamine probe fluorescence polarization | inhibition, % at 3.39 µM | actives 1.5% (n = 330,000) | Q13093 | AID 463082;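 active means inhibition above the mean inhibition across the screen plus 3 SD, cut at about 25% in these data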;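 further: inhibitors block binding of the rhodamine activity-based probe so polarization drops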
Target sequence (Q13093 whole entry, looked up): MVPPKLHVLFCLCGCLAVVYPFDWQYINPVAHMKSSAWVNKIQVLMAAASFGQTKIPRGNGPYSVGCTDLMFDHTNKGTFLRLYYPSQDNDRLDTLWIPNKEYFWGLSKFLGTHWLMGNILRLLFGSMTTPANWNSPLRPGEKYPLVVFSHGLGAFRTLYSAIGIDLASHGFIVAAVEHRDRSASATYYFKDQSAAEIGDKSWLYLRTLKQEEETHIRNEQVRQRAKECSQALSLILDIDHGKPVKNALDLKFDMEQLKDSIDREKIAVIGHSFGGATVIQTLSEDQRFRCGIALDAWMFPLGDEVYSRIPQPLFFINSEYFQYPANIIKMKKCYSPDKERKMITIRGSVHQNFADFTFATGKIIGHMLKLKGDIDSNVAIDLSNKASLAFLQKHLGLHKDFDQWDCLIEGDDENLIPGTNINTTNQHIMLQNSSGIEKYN
PAFAH1B3 FP inh – blocks human PAF acetylhydrolase 1B catalytic subunit 3 | Q15102 | recombinant PAFAH1B3, FP-rhodamine probe, fluorescence polarization | inhibition, % at 3.39 µM | actives 0.28% (n = 340,000);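 active means inhibition above the screen-wide average of all tested compounds plus 3 SD, cut at about 25% in these data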
Apaf-1 inh – human Apaf-1 inhibition | actives 0.71% (n = 330,000) | reconstituted apoptosome caspase-3 activity, DEVD-Rh110 fluorescence | O14727 | inhibition, % at 20 µM; active means inhibition of at least 40% at 20 µM
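Assay system – apoptosome proteins · Medium – Hepes buffer, pH 7.5 · Also added – cytochrome c with DEVD-Rh110 · Timing – 30 min compound preincubation, 50 min activation, room temperature · Detection – Rh110 fluorescence, excitation 480 nm, emission 540 nm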
PAFAH2 inh – inhibitors of human PAFAH2. recombinant PAFAH2, FP-rhodamine activity probe, fluorescence polarization. actives 0.99% (n = 340,000). Q99487. AID 492956. inhibition, % at 3.39 µM;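 active means inhibition above the mean over all tested compounds plus 3 SD, cut at about 30% in these data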;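 further: inhibitors block probe labeling of enzyme so polarization drops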
PAFAH1B2 FP inh – blocks human PAF acetylhydrolase 1b catalytic subunit 2. P68402. recombinant PAFAH1B2, FP-rhodamine activity probe, fluorescence polarization. inhibition, % at 3.39 µM. actives 1.2% (n = 340,000). AID 492953;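 active means inhibition above the mean of all tested compounds plus 3 SD, cut at about 24% in these data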
Target sequence (P68402 whole entry, looked up): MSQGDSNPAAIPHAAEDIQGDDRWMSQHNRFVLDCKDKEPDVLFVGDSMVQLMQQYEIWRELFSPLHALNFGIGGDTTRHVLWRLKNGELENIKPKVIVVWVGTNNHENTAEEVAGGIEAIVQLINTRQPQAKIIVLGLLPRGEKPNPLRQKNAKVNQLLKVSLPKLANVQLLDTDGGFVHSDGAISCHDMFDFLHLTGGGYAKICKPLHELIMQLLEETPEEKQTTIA
Of the large screens only hits and unclear results are named; the others gave an inactive call.

CCOc1ccccc1/C=C(/NC(=O)c1ccccc1)C(=O)N(CC)CC	none
O=C(COc1ccc2c(c1)OCO2)Nc1nccs1	none
C=CCNC(=S)NCCCCC1NC(=S)N(CC=C)C1=O (configuration not stated)	none
CCCN(c1ccccc1F)S(=O)(=O)c1c[nH]c(C(=O)OC)c1	none
Brc1ccc(Nc2nc(-c3cccnc3)cs2)cc1	none
COc1ccc(CC2=C(O)c3ccccc3C(=O)C2=O)cc1	none
COc1cc(NC(=O)C2CCCN(S(=O)(=O)c3ccc4c(c3)CCCN4C(C)=O)C2)cc(OC)c1 (configuration not stated)	pPAFAH inh 30
CC(=O)c1ccc(S(=O)(=O)NCCC(=O)OCC(=O)N(Cc2ccccc2)C(C)(C)C)cc1	none
CC(=O)O[C@H]1CC[C@]2(C)[C@H]3CC=C4[C@@H]5[C@@H](C)[C@H](C)CC[C@]5(C(=O)O)CC[C@@]4(C)[C@]3(C)CC[C@H]2C1(C)C	none (no result: PAFAH1B3 FP inh, PAFAH2 inh, PAFAH1B2 FP inh)
O=C(COc1ccccc1Br)Nc1ccc2c(c1)OCCCO2	none
Fc1ccc(C2=Nc3cccc4cccc(c34)N2)cc1	none
Cc1ccccc1C(=O)Nc1ccc(O)cc1C(=O)O	none
c1nc(NCc2ccc3c(c2)OCO3)c2cc(-c3ccc4c(c3)OCCO4)ccc2n1	none
CC(=O)Oc1ccc(C2=Cc3ccc(OC(C)=O)cc3OC2C)cc1 (configuration not stated)	none (no result: pPAFAH inh, Apaf-1 inh)
Oc1ccc(NCc2cccs2)cc1	pPAFAH inh 28.0
Cc1cc(C)n(-c2ccc(C(=O)OCC(=O)Nc3ccc([N+](=O)[O-])cc3)cc2)n1	pPAFAH inh 25.4
COc1ccc(NC(=O)[C@@H]2CCCN2C(=O)c2cccs2)cc1S(=O)(=O)N1CCCCC1	none
COc1ccc(OC(C)C(=O)NC2CCCCCC2)cc1 (configuration not stated)	none
O=C(CCNS(=O)(=O)c1ccc(Cl)cc1)N1CCCCCC1	PAFAH1B2 FP inh 27
CC(=O)NN1C(=O)/C(=C\c2ccc(Br)o2)SC1=S	pPAFAH inh 27.3
NC(=O)c1ncn([C@@H]2O[C@H](CNCc3cc(Cl)ccc3OCc3ccc(Cl)cc3)[C@@H](O)[C@H]2O)n1	PAFAH1B2 FP inh 28 (no result: pPAFAH inh, Apaf-1 inh)
COC(=O)C1=CN(C(C)c2ccccc2)C=C(C(=O)OC)C1c1cc(OC)c(OC)c(OC)c1 (configuration not stated)	PAFAH1B2 FP inh 28
COc1ccc(-c2cc(=O)c3c(O)cc(O)cc3o2)cc1	none
O=C(COC(=O)/C=C/c1cccc(Br)c1)NCCc1ccccc1	none
O=C(COc1ccc(Cl)cc1)N1CCN(S(=O)(=O)c2ccccc2)CC1	none
N/C(=N\OC(=O)Cc1ccccc1)c1cccc(Br)c1	PAFAH1B2 FP inh 30
N#CC1=C(N)S[C@H](C(=O)C23CC4CC(CC(C4)C2)C3)[C@H]1c1ccncc1	PAFAH1B2 FP inh 28.4
COc1ccccc1-n1cnc2cc(NS(=O)(=O)c3ccc(Br)cc3)ccc21	PAFAH1B2 FP inh 25
CC(C)COc1ccc(-c2nnc(-c3ccco3)o2)cc1	none
CC(C)=NNc1nc(-c2ccccc2)cs1	none
COc1ccc(CNC(=O)C(=O)NCC2CCCN2S(=O)(=O)c2cccs2)cc1 (configuration not stated)	none
Cc1ccc(CN(C)C(=O)c2c(C)nn(-c3ccccc3)c2C)cc1	none
O=c1c2ccccc2oc2c1oc1ccccc12	none
Cc1ccc(SCCC(=O)NCCSCc2ccccc2C)cc1	PAFAH1B2 FP inh 42
Cc1ccc(SCC(=O)NNC(=O)c2cncc(Br)c2)cc1	PAFAH1B2 FP inh 28.9
O=C(Nc1nc(-c2ccco2)c(-c2ccco2)s1)c1cnccn1	pPAFAH inh 33 (no result: PAFAH1B3 FP inh, PAFAH2 inh, PAFAH1B2 FP inh)
Cc1cc(C)cc(NC(=O)CCNS(=O)(=O)c2cc(Br)cnc2N)c1	none
CC1(C)CC(=O)c2sc(NS(=O)(=O)c3ccc(Br)cc3)nc2C1	PAFAH1B2 FP inh 27
COc1cc(/C=N/N(C)S(=O)(=O)c2ccc(C)cc2)cc([N+](=O)[O-])c1O	PAFAH1B2 FP inh 36.0
Cc1ccc(Oc2ccc(OCC(=O)OC3CCS(=O)(=O)C3)cc2)cc1 (configuration not stated)	pPAFAH inh 31 (no result: PAFAH1B3 FP inh, PAFAH2 inh, PAFAH1B2 FP inh)
O=C1OC(C(=O)Nc2ccccc2)Cc2ccccc21 (configuration not stated)	pPAFAH inh 25, PAFAH2 inh 49
O=C(COC(=O)/C=C/c1ccc([N+](=O)[O-])cc1)NC(=O)NC1CCCCC1	none
CC(=O)c1cccc(NC(=O)CCC(=O)Oc2ccc(C)cc2)c1	none
COc1cc(-c2nc3ccc(C)cn3c2NCc2ccccc2)ccc1-c1cccc(Cl)c1	pPAFAH inh 30.4
CC1=CCC(C(=O)O)C(C(=O)Nc2ccc(-c3nc4ccc(C)cc4s3)cc2)C1 (configuration not stated)	pPAFAH inh 33.7
COc1ccc(CNC(=O)C(=O)NCC2OCCCN2S(=O)(=O)c2cccs2)cc1 (configuration not stated)	PAFAH1B2 FP inh 27
COc1ccccc1/C=C1\S/C(=N/NC(=O)c2cccc(Br)c2)NC1=O	PAFAH2 inh 41
C#CCOCCOCCOCCNc1nc(N2CCOCC2)nc(N2CCN(C(=O)CCCCCCCCCCNC(=O)[C@@H]([C@H](C)CC)n3cc(CCCCCN)nn3)CC2)n1	none
O=C1[C@H]2[C@@H](/C=C/c3ccccc3)N3C(=O)CN(Cc4ccccn4)C(=O)[C@@]3(Cc3ccccc3)[C@H]2C(=O)N1c1ccccc1	none
Cc1nc2ccc(NS(=O)(=O)c3c(F)cc(F)cc3Br)cc2s1	none
O=C(COC(=O)Cc1ccc(F)cc1)NC1CCCC1	none
O=C(Nc1ccc2cn[nH]c2c1)c1c(Cl)cccc1Cl	none
Nc1ncccc1C(=O)OCC(=O)N1CCN(S(=O)(=O)c2ccc(Cl)cc2)CC1	PAFAH1B2 FP inh 24
N#Cc1cccc(NC(=O)CSc2ccc3c4c(cccc24)C(=O)c2ccccc2-3)c1	PAFAH1B3 FP inh 27, PAFAH2 inh 36, PAFAH1B2 FP inh 30 (no result: Apaf-1 inh)
Cc1ccc(C(=O)N/C(=C\c2ccco2)C(=O)NCCN2CCOCC2)cc1	none
O=C(CSc1nnc(SCc2cccc3ccccc23)s1)N/N=C/c1c[nH]c2ccccc12	PAFAH1B2 FP inh 26
O=C(C[C@@H]1C/C=C\C[C@@H](Cc2ccc(F)cc2)C(=O)OC[C@@H]2CCCN2C1=O)NCCO	PAFAH1B2 FP inh 47.3

Screens deposited in PubChem by several laboratories.
